Reference: ChEMBL document CHEMBL3621052, “Small cyclic agonists of iron regulatory hormone hepcidin” (Bioorg Med Chem Lett, 2015)
Starred links: 1 amine or outer side, 2 acyl side, 3 side chain; linkers in the order of their positions; H or OH if unused. Positions of bridges follow the written chain, without caps; N, C: chain ends. Non-standard residues stand in square brackets, D forms with d. Residues, ends and D or L forms follow the SMILES beside them. ξ: configuration not given here. *: point of attachment. CH2CONHCH2CH2NHCOCH2 = O=C(C[*:1])NCCNC(=O)C[*:2]; Pyridine(2,6-diCH2) = c1cc(C[*:1])nc(C[*:2])c1; X2 = O=C(CC(c1ccccc1)(c1ccccc1)c1ccccc1)*; dDip = N[C@@H](C(=O)O)C(c1ccccc1)c1ccccc1; X5 = c1cc(Cc2cccc(C[*:2])c2)cc(C[*:1])c1; Dip = N[C@H](C(=O)O)C(c1ccccc1)c1ccccc1; X7 = c1cc(Oc2ccc(C[*:2])cc2)ccc1C[*:1]; TBMB = c1c(C[*:1])cc(C[*:3])cc1C[*:2]; mXylylene = c1cc(C[*:1])cc(C[*:2])c1; oXylylene = c1ccc(C[*:2])c(C[*:1])c1; NH(CH2CH2O)2CH2CH2NH2 = NCCOCCOCCN*; X6 = c1cc(C[*:1])c2c(C[*:2])cccc2c1; pXylylene = c1cc(C[*:2])ccc1C[*:1]; Palmitoyl = CCCCCCCCCCCCCCCC(=O)*; X4 = c1cc(CSCCN[*:2])cc(C[*:1])c1; X3 = O=S(=O)(CC[*:1])CC[*:2]; ξF = NC(Cc1ccccc1)C(=O)O

target: T1, Ferroportin (Homo sapiens, UniProt Q9NP59); test: Agonist activity at GFP-fused human FPN transfected in HEK293 cells assessed as protein degradation after 24 hrs by flow cytometric analysis; assay type: cell-based
T1 sequence (Q9NP59 whole entry): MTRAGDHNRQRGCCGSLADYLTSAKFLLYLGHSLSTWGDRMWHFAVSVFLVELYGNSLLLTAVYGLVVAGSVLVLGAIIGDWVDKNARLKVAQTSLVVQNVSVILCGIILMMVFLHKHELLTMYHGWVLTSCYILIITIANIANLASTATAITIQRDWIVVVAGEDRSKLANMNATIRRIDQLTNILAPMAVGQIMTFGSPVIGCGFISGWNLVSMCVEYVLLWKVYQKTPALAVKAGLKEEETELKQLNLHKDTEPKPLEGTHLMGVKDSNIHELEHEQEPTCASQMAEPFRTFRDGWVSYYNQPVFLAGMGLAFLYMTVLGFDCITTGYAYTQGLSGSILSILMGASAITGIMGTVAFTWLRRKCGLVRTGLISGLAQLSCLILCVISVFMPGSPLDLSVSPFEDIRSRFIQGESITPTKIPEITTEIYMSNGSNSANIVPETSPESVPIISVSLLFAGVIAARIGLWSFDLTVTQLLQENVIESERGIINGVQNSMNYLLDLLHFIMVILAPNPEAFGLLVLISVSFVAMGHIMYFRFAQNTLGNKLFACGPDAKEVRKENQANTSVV
Outline: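 HEK293:TREX-Fpn-GFP cells (human ferroportin-GFP, doxycycline-inducible) plated on poly-D-lysine with 20 μM FAC, induced with 500 ng/mL doxycycline for 24 h, washed, then peptide-treated 24 h. Green fluorescence read by flow cytometry at 1 × 10^6 cells/mL, gated against uninduced cells. Activity expressed as fraction of hep25: 1 − [(Fx − Fhep25)/(Funtreated − Fhep25)]. 3–6 independent repeats.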

Going from `N=C(N)NCCC[C@@H]1NC(=O)[C@H](CS)NC(=O)[C@H](CCCNC(=N)N)NC(=O)[C@H](NC(=O)CC(c2ccccc2)c2ccccc2)CSCc2cccc(c2)CSCCNC(=O)[C@H](Cc2ccccc2)NC1=O` to `CCCCCCCCCCCCCCCC(=O)N[C@H](C(=O)N[C@H]1CSCc2cccc(c2)CSCCNC(=O)[C@H](Cc2ccccc2)NC(=O)[C@H](CCCNC(=N)N)NC(=O)[C@H](CS)NC(=O)[C@H](CCCNC(=N)N)NC1=O)C(c1ccccc1)c1ccccc1` (Palmitoyl-[Dip]CRCRF; linker 2-C via X4), the EC50 rises from 0.269 µM to greater than 0.6 µM.

Compared with `C[C@@H](O)[C@H](NC(=O)CNCC(=O)O)C(=O)N[C@H]1CSCc2cccc(c2)CSC[C@@H](C(N)=O)NC(=O)[C@H](Cc2ccccc2)NC(=O)[C@H](CCCNC(=N)N)NC(=O)[C@H](CS)NC(=O)[C@H](CCCNC(=N)N)NC(=O)[C@@H]2CCCN2C(=O)[C@H](Cc2ccccc2)NC1=O`, `C[C@@H](O)[C@H](NC(=O)CNCC(=O)O)C(=O)N[C@H]1CSCc2cccc(c2)CSC[C@@H](C(N)=O)NC(=O)[C@H](Cc2ccccc2)NC(=O)[C@H](CCCNC(=N)N)NC(=O)[C@H](CS)NC(=O)[C@H](CCCNC(=N)N)NC(=O)[C@@H]2CCCN2C(=O)[C@H](C(c2ccccc2)c2ccccc2)NC1=O` is 7.1-fold lower in EC50: 0.532 µM for the first, 0.0751 µM for the second. The second is the more potent here.

`CC(=O)N[C@H]1CSCC(=O)NCCNC(=O)CSC[C@@H](C(N)=O)NC(=O)[C@H](Cc2ccccc2)NC(=O)[C@H](CCCNC(=N)N)NC(=O)[C@H](CS)NC(=O)[C@H](CCCNC(=N)N)NC(=O)[C@@H]2CCCN2C(=O)[C@H](Cc2ccccc2)NC1=O` (Ac-CFPRCRFC-NH2; linker 1-8 via CH2CONHCH2CH2NHCOCH2) and `CC(=O)N[C@H]1CSCCS(=O)(=O)CCSC[C@@H](C(N)=O)NC(=O)[C@H](Cc2ccccc2)NC(=O)[C@H](CCCNC(=N)N)NC(=O)[C@H](CS)NC(=O)[C@H](CCCNC(=N)N)NC(=O)[C@@H]2CCCN2C(=O)[C@H](Cc2ccccc2)NC1=O` (Ac-CFPRCRFC-NH2; linker 1-8 via X3) cannot be ordered by EC50: greater than 0.6 µM for the first, greater than 0.6 µM for the second.

Compared with `CC(=O)N[C@H]1CSCc2cccc(n2)CSC[C@@H](C(N)=O)NC(=O)[C@H](Cc2ccccc2)NC(=O)[C@H](CCCNC(=N)N)NC(=O)[C@H](CS)NC(=O)[C@H](CCCNC(=N)N)NC(=O)[C@@H]2CCCN2C(=O)[C@H](Cc2ccccc2)NC1=O` (Ac-CFPRCRFC-NH2; linker 1-8 via Pyridine(2,6-diCH2)), `CC(=O)N[C@H]1CSCc2cccc(c2)CSC[C@@H](C(N)=O)NC(=O)[C@H](Cc2ccccc2)NC(=O)[C@H](CCCNC(=N)N)NC(=O)[C@H](CS)NC(=O)[C@H](CCCNC(=N)N)NC(=O)[C@@H]2CCCN2C(=O)[C@H](Cc2ccccc2)NC1=O` (Ac-CFPRCRFC-NH2; linker 1-8 via mXylylene) is lower in EC50: greater than 0.6 µM for the first, 0.272 µM for the second. The second is the more potent here.

`CC(=O)N[C@H]1CSCc2cccc(c2)Cc2cccc(c2)CSC[C@@H](C(N)=O)NC(=O)[C@H](Cc2ccccc2)NC(=O)[C@H](CCCNC(=N)N)NC(=O)[C@H](CS)NC(=O)[C@H](CCCNC(=N)N)NC(=O)[C@@H]2CCCN2C(=O)[C@H](Cc2ccccc2)NC1=O` (Ac-CFPRCRFC-NH2; linker 1-8 via X5) and `CC(=O)N[C@H]1CSCc2ccc(cc2)CSC[C@@H](C(N)=O)NC(=O)[C@H](Cc2ccccc2)NC(=O)[C@H](CCCNC(=N)N)NC(=O)[C@H](CS)NC(=O)[C@H](CCCNC(=N)N)NC(=O)[C@@H]2CCCN2C(=O)[C@H](Cc2ccccc2)NC1=O` (Ac-CFPRCRFC-NH2; linker 1-8 via pXylylene) are within 1.5-fold of each other in EC50: 0.517 µM for the first, 0.586 µM for the second.

Compared with `CC(=O)N[C@H]1CSCc2cccc3cccc(c23)CSC[C@@H](C(N)=O)NC(=O)[C@H](Cc2ccccc2)NC(=O)[C@H](CCCNC(=N)N)NC(=O)[C@H](CS)NC(=O)[C@H](CCCNC(=N)N)NC(=O)[C@@H]2CCCN2C(=O)[C@H](Cc2ccccc2)NC1=O` (Ac-CFPRCRFC-NH2; linker 1-8 via X6), `CC(=O)N[C@H]1CSCc2ccccc2CSC[C@@H](C(N)=O)NC(=O)[C@H](Cc2ccccc2)NC(=O)[C@H](CCCNC(=N)N)NC(=O)[C@H](CS)NC(=O)[C@H](CCCNC(=N)N)NC(=O)[C@@H]2CCCN2C(=O)[C@H](Cc2ccccc2)NC1=O` (Ac-CFPRCRFC-NH2; linker 1-8 via oXylylene) is lower in EC50: greater than 0.6 µM for the first, 0.599 µM for the second. The second is the more potent here.

Compared with `CC(=O)N[C@H]1CSCc2ccc(cc2)Oc2ccc(cc2)CSC[C@@H](C(N)=O)NC(=O)[C@H](Cc2ccccc2)NC(=O)[C@H](CCCNC(=N)N)NC(=O)[C@H](CS)NC(=O)[C@H](CCCNC(=N)N)NC(=O)[C@@H]2CCCN2C(=O)[C@H](Cc2ccccc2)NC1=O` (Ac-CFPRCRFC-NH2; linker 1-8 via X7), `CC(=O)N[C@H]1CSCc2cccc(c2)CSC[C@@H](C(N)=O)NC(=O)[C@H](Cc2ccccc2)NC(=O)[C@H](CCCNC(=N)N)NC(=O)[C@H](CS)NC(=O)[C@H](CCCNC(=N)N)NC(=O)[C@@H]2CCCN2C(=O)[C@H](C(c2ccccc2)c2ccccc2)NC1=O` (Ac-C[Dip]PRCRFC-NH2; linker 1-8 via mXylylene) is 8.8-fold lower in EC50: 0.477 µM for the first, 0.0543 µM for the second.

Going from `CC(=O)N[C@H]1CSCc2cc3cc(c2)CSC[C@H](NC(=O)C(Cc2ccccc2)NC(=O)[C@H](CCCNC(=N)N)NC(=O)[C@H](CS)NC(=O)[C@H](CCCNC(=N)N)NC(=O)[C@@H]2CCCN2C(=O)[C@H](Cc2ccccc2)NC1=O)C(=O)N[C@@H](Cc1ccccc1)C(=O)N1CCC[C@H]1C(=O)N[C@@H](CCCNC(=N)N)C(=O)N[C@@H](CS)C(=O)N[C@@H](CCCNC(=N)N)C(=O)N[C@@H](Cc1ccccc1)C(=O)N[C@H](C(N)=O)CSC3` (stereo not given in full) (Ac-CFPRCR[ξF]CFPRCRFC-NH2; linker 1-8-15 via TBMB) to `CC(=O)N[C@H]1CSCc2cccc(c2)CSC[C@@H](C(=O)NCCOCCOCCN)NC(=O)[C@H](Cc2ccccc2)NC(=O)[C@H](CCCNC(=N)N)NC(=O)[C@H](CS)NC(=O)[C@H](CCCNC(=N)N)NC(=O)[C@@H]2CCCN2C(=O)[C@H](C(c2ccccc2)c2ccccc2)NC1=O` (Ac-C[Dip]PRCRFC-{NH(CH2CH2O)2CH2CH2NH2}; linker 1-8 via mXylylene), the EC50 falls from greater than 0.6 µM to 0.165 µM.

First: CCCCCCCCCCCCCCCC(=O)N[C@H]1CSCc2cccc(c2)CSCCNC(=O)[C@H](Cc2ccccc2)NC(=O)[C@H](CCCNC(=N)N)NC(=O)[C@H](CS)NC(=O)[C@H](CCCNC(=N)N)NC(=O)[C@@H]2CCCN2C(=O)[C@H](C(c2ccccc2)c2ccccc2)NC1=O (Palmitoyl-C[Dip]PRCRF; linker 1-C via X4)
Second: CCCCCCCCCCCCCCCC(=O)N[C@H]1CSCc2cccc(c2)CSC[C@@H](C(N)=O)NC(=O)[C@H](Cc2ccccc2)NC(=O)[C@H](CCCNC(=N)N)NC(=O)[C@H](CS)NC(=O)[C@H](CCCNC(=N)N)NC(=O)[C@@H]2CCCN2C(=O)[C@H](C(c2ccccc2)c2ccccc2)NC1=O (Palmitoyl-C[Dip]PRCRFC-NH2; linker 1-8 via mXylylene)
The EC50 of the first is lower: 0.369 µM for the first, greater than 0.6 µM for the second. The first is the more potent here.

Compared with `CCCCCCCCCCCCCCCC(=O)N[C@@H](C(=O)N[C@H]1CSCc2cccc(c2)CSCCNC(=O)[C@H](Cc2ccccc2)NC(=O)[C@H](CCCNC(=N)N)NC(=O)[C@H](CS)NC(=O)[C@H](CCCNC(=N)N)NC1=O)C(c1ccccc1)c1ccccc1` (Palmitoyl-[dDip]CRCRF; linker 2-C via X4), `N=C(N)NCCC[C@@H]1NC(=O)[C@@H](NC(=O)CC(c2ccccc2)(c2ccccc2)c2ccccc2)CSCc2cccc(c2)CSC[C@@H](C(N)=O)NC(=O)[C@H](Cc2ccccc2)NC(=O)[C@H](CCCNC(=N)N)NC(=O)[C@H](CS)NC1=O` (X2-CRCRFC-NH2; linker 1-6 via mXylylene) is 4.1-fold lower in EC50: 0.458 µM for the first, 0.113 µM for the second. The second is the more potent here.
